Reference: article PMC12525009 (The Febs Journal, 2025)

What was measured:
Format in all cases: binding
MsrQ [1] = target: T1, MsrQ (Escherichia coli, UniProt P76343); assay: quinone extraction of purified protein, HPLC-ECD-MS; details: co-purified from E. coli; per holoprotein (heme content); pH 7.6, LMNG
T1 sequence (P76343 1-211): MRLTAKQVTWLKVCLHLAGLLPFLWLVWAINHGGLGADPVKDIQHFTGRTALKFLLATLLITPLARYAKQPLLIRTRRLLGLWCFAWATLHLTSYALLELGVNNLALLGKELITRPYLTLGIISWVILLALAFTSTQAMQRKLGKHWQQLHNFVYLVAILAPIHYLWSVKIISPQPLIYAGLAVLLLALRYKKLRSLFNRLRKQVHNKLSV
Method in brief: (§1)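 Ni-NTA-purified MsrQ, in 50 mM Tris/HCl pH 7.6 with 0.004% LMNG, was quantified by heme content (pyridine hemochromogen, 556 nm). Quinones were extracted from […] protein with methanol/KCl, using 80 pmol UQ10 as internal standard. Two petroleum ether extractions were pooled, dried under N2 and taken up in ethanol. Fractions equal to 5 and 20 μg protein were run on HPLC-ECD-MS (m/z 500–900). MK8 was quantified against an MK7 curve (2–100 pmol) and UQ8 against a UQ10 standard.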

MsrQ [2] = target: T1, MsrQ; assay: HPLC of flavin released by heat denaturation of purified protein; details: co-purified; 1 μM holoprotein (heme content)
MsrQ [3] = target: T1, MsrQ; assay: quinone extraction of purified protein, HPLC-ECD-MS; details: co-purified from E. coli; per holoprotein (heme content); pH 7.6, LMNG; remark: listed apart in the source
Method in brief: as §1

Question: For `COC1=C(OC)C(=O)C(C/C=C(\C)CC/C=C(\C)CC/C=C(\C)CC/C=C(\C)CC/C=C(\C)CC/C=C(\C)CC/C=C(\C)CCC=C(C)C)=C(C)C1=O` [UQ8], which “UQ8/MsrQ ^b , ^c” value (MsrQ [1]) is on record?
Answer: 0.45 ± 0.06 mol UQ8 per mol MsrQ

Question: How did the “FMN concentration in 1 μM MsrQ” value (MsrQ [2]) turn out when `Cc1cc2nc3c(=O)[nH]c(=O)nc-3n(C[C@H](O)[C@H](O)[C@H](O)COP(=O)(O)O)c2cc1C` [FMN] was run?
Answer: 0.90 µM

Question: Which “MK8/MsrQ ^b , ^d” value (MsrQ [3]) does the source give for `CC(C)=CCC/C(C)=C/CC/C(C)=C/CC/C(C)=C/CC/C(C)=C/CC/C(C)=C/CC/C(C)=C/CC/C(C)=C/CC1=C(C)C(=O)c2ccccc2C1=O` [MK8] here?
Answer: 0.090 ± 0.020 mol MK8 per mol MsrQ
